Calls of active or inactive are those of the source. The rule behind the calls is not given here.
Columns and labels:
[1] = system: Mus musculus; assay: Anti-thrombotic activity in collagen and adrenaline challenged mouse pulmonary thromboembolism model assessed as protection from paralysis or death at 30 uM/kg, po administered 60 mins prior to thrombotic challenge; assay type: functional
Procedure, shortened: (§1)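 Mice were dosed orally 60 min before the challenge, alongside a vehicle group. Pulmonary thromboembolism was then induced by tail-vein injection of a collagen plus adrenaline mixture. Groups held ten mice per test agent and five per reference drug or vehicle. The read-out was % protection against hind-limb paralysis or death.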

[2] = system: Mus musculus; assay: Increase of bleeding time in mouse at 30 uM/kg, po administered 60 mins prior to tail incision; assay type: ADME, organism-based; conditions: in vivo, 1 h
Procedure, shortened: (§2)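 Compound, aspirin or vehicle given orally 60 min before cutting the tail 2 mm from the tip, five mice per group. Blood was blotted onto filter paper every 10–15 s until flow stopped. Bleeding time is the interval from incision to cessation.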

[3] = system: Platelet; assay: Antiplatelet activity in mouse platelet rich plasma assessed as inhibition of collagen-induced platelet aggregation at 30 uM by aggregometry; assay type: functional, cell-free
Procedure, shortened: (§3)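 Mice anaesthetized with ether and bled by cardiac puncture. Platelet-rich plasma was pooled, split into sub-pools and spiked with compound or vehicle. Aggregation was induced with ADP or collagen and followed on a dual-channel aggregometer. Data given as mean ± SEM, n = 3, compared against vehicle control.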

[4] = system: Platelet; assay: Antiplatelet activity in mouse platelet rich plasma assessed as inhibition of ADP-induced platelet aggregation at 30 uM by aggregometry; assay type: functional, cell-free; procedure, shortened: as §3
[5] = system: Mus musculus; assay: Ex-vivo antiplatelet activity in mouse platelet rich plasma assessed as inhibition of ADP-induced platelet aggregation at 30 uM/kg, po for 3 days by aggregometry; assay type: functional
[6] = system: Mus musculus; assay: Ex-vivo antiplatelet activity in mouse platelet rich plasma assessed as inhibition of collagen-induced platelet aggregation at 30 uM/kg, po for 3 days by aggregometry; assay type: functional
[7] = system: Plasma; assay: Anticoagulant activity in mouse platelet poor plasma assessed as increase in activated partial thromboplastin time at 30 uM by coagulometry; assay type: functional, cell-free
Procedure, shortened: (§4)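 Mice anaesthetized with ether and bled by cardiac puncture. Platelet-poor plasma was pooled, split into sub-pools and spiked with compound or vehicle. Thrombin time, prothrombin time and APTT were run with commercial kits per manufacturer's instructions on a semi-automated coagulometer. Data given as mean ± SEM, n = 3, compared against vehicle control.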

[8] = system: Plasma; assay: Anticoagulant activity in mouse platelet poor plasma assessed as increase in thrombin time at 30 uM by coagulometry; assay type: functional, cell-free; procedure, shortened: as §4
[9] = system: Plasma; assay: Anticoagulant activity in mouse platelet poor plasma assessed as increase in prothrombin time at 30 uM by coagulometry; assay type: functional, cell-free; procedure, shortened: as §4
[10] = system: Platelet; assay: Antiplatelet activity in mouse platelet rich plasma assessed as inhibition of collagen-induced platelet aggregation at 10 uM by aggregometry; assay type: functional, cell-free; procedure, shortened: as §3
[11] = system: Platelet; assay: Antiplatelet activity in mouse platelet rich plasma assessed as inhibition of ADP-induced platelet aggregation at 10 uM by aggregometry; assay type: functional, cell-free; procedure, shortened: as §3
[12] = system: Plasma; assay: Anticoagulant activity in mouse platelet poor plasma assessed as increase in activated partial thromboplastin time at 10 uM by coagulometry; assay type: functional, cell-free; procedure, shortened: as §4
[13] = system: Plasma; assay: Anticoagulant activity in mouse platelet poor plasma assessed as increase in thrombin time at 10 uM by coagulometry; assay type: functional, cell-free; procedure, shortened: as §4
[14] = system: Plasma; assay: Anticoagulant activity in mouse platelet poor plasma assessed as increase in prothrombin time at 10 uM by coagulometry; assay type: functional, cell-free; procedure, shortened: as §4
[15] = system: Mus musculus; assay: Ex-vivo anticoagulant activity in mouse platelet poor plasma assessed as increase in thrombin time at 30 uM/kg, po for 3 days by coagulometry; assay type: functional
Procedure, shortened: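 Mice were dosed orally for three days, then bled by cardiac puncture under ether anaesthesia. Thrombin time was measured in platelet-poor plasma with a commercial kit on a semi-automated coagulometer and compared with vehicle-treated controls.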

[16] = system: Platelet; assay: Antiplatelet activity in mouse platelet rich plasma assessed as inhibition of collagen-induced platelet aggregation at 100 uM by aggregometry; assay type: functional, cell-free; procedure, shortened: as §3
[17] = system: Platelet; assay: Antiplatelet activity in mouse platelet rich plasma assessed as inhibition of ADP-induced platelet aggregation at 100 uM by aggregometry; assay type: functional, cell-free; procedure, shortened: as §3
[18] = system: Mus musculus; assay: Anti-thrombotic activity in collagen and adrenaline challenged mouse pulmonary thromboembolism model assessed as protection from paralysis or death at 30 mg/kg, po administered 60 mins prior thrombotic challenge; assay type: functional; procedure, shortened: as §1
[19] = system: Mus musculus; assay: Increase of bleeding time in mouse at 30 mg/kg, po administered 60 mins prior to tail incision; assay type: ADME, organism-based; set-up: dose 30 mg/kg, route oral; conditions: in vivo, 1 h; procedure, shortened: as §2

Cc1cc(=O)oc2c1ccc1c(OCC(=O)Nc3ccc(S(N)(=O)=O)cc3)cccc12
Activity [1]: <10% | Activity [2]: 16.5%

Cc1cc(=O)oc2c1ccc1c(OCC(=O)N3CCOCC3)cccc12
Activity [1]: 30% | Activity [2]: 66.8%

Cc1cc(=O)oc2c1ccc1c(OCC(=O)N3CCCCC3)cccc12
Activity [1]: 30% | Activity [2]: 58.5%

COc1cc(NC(=O)COc2cccc3c2ccc2c(C)cc(=O)oc23)cc(OC)c1OC
Activity [1]: 20% | Activity [2]: 41.7%

Cc1cc(=O)oc2c1ccc1c(OCC(=O)NC(C)(C)C)cccc12
Activity [1]: 40% | Activity [2]: 96.5% | inhibition [3]: Active | inhibition [4]: Active | inhibition (INH) [5]: 38% | inhibition (INH) [6]: 90% | Activity [7]: inactive | Activity [8]: Active | Activity [9]: inactive | inhibition [10]: inactive | inhibition [11]: inactive | Activity [12]: inactive | Activity [13]: inactive | Activity [14]: inactive | Activity [15]: 74%

Cc1cc(=O)oc2c1ccc1c(OCC(=O)Nc3cccc(C(=O)O)c3)cccc12
Activity [1]: <10% | Activity [2]: 8.5%

COc1ccc(CNC(=O)COc2cccc3c2ccc2c(C)cc(=O)oc23)cc1
Activity [1]: 10% | Activity [2]: 8.2%

Cc1cc(=O)oc2c1ccc1c(OCC(=O)NC3CCCCC3)cccc12
Activity [1]: 10% | Activity [2]: 0%

CC(=O)Oc1ccccc1C(=O)O [ASPIRIN]
inhibition [16]: Active | inhibition [17]: Active | Activity [18]: 37% | Activity [19]: 100%

CCCNC(=O)COc1cccc2c1ccc1c(C)cc(=O)oc12
Activity [1]: 40% | Activity [2]: 91.5% | inhibition [3]: Active | inhibition [4]: Active | Activity [7]: inactive | Activity [8]: Active | Activity [9]: inactive | inhibition [10]: inactive | inhibition [11]: inactive | Activity [12]: inactive | Activity [13]: inactive | Activity [14]: inactive

Cc1cc(=O)oc2c1ccc1c(OCC(=O)NCc3ccccc3)cccc12
Activity [1]: 10% | Activity [2]: 8.5%

Cc1cc(=O)oc2c1ccc1c(OCC(=O)N3CCN(C)CC3)cccc12
Activity [1]: 10% | Activity [2]: 8.5%

Cc1cc(=O)oc2c1ccc1c(OCC(=O)NCCCO)cccc12
Activity [1]: 45% | Activity [2]: 112.5% | inhibition [3]: Active | inhibition [4]: Active | Activity [7]: inactive | Activity [8]: Active | Activity [9]: inactive | inhibition [10]: inactive | inhibition [11]: inactive | Activity [12]: inactive | Activity [13]: inactive | Activity [14]: inactive

Cc1cc(=O)oc2c1ccc1c(OCC(=O)NC(C)C)cccc12
Activity [1]: 10% | Activity [2]: 66.5%

Cc1ccc(CNC(=O)COc2cccc3c2ccc2c(C)cc(=O)oc23)cc1C
Activity [2]: 58.5%
